In the library only some 1.9% were active in any assay of this set; here they are far more common.
SR-BI DiI inh – inhibitors of mouse SR-BI mediated HDL lipid uptake. Q61009. inhibition, % at 12.5 µM. AID 488896. ldlA[mSR-BI] CHO cells, DiI-HDL uptake fluorescence, 3 h. actives 0.96% (n = 320,000);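 active means mean replicate inhibition of at least 70% and a set share of replicates each scoring 70 or more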;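 further: 0% = median of neutral control wells and 100% = median of positive control wells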
SR-BI uptake up – enhances SR-BI lipid uptake from DiI-HDL. CHO ldlA[mSR-BI] cells, DiI-HDL uptake fluorescence, 3 h; 100 = double the neutral-control signal. activation, % at 12.5 µM. actives 0.096% (n = 320,000);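 active means mean replicate activation of at least 60% and every replicate at or above 60%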;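 further: 0% = median plate neutral-control signal and 100% = twice that signal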
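System: LDL receptor-deficient CHO ldlA cells overexpressing murine SR-BI | Timing: 3 h uptake period with compound, 37 °C | Medium: HEPES-buffered (25 mM, pH 7.4) F12 plus 0.5% BSA | Dosing: Single-point compound dose | Signal: Bottom-read fluorescence, 550/595 nm | Read-out: Retained DiI signal reflecting DiI-HDL uptake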
PglD DTNB – inhibitors of Campylobacter jejuni PglD acetyltransferase. purified PglD enzyme, DTNB colorimetric CoA detection. inhibition, % at 12.5 µM. actives 0.098% (n = 360,000). AID 602405; in the data active means inhibition above about 16%, passing the limit was not always enough
Rtt109 HAT inh – inhibitors of Candida albicans Rtt109/Vps75 histone acetyltransferase; Q5AAJ8; purified Rtt109/Vps75, ThioGlo CoA-SH fluorescence, 4 h; inhibition, % at 34.9 µM; actives 0.16% (n = 330,000);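 active means inhibition of at least 50% in every replicate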
Target sequence (Q5AAJ8 whole entry, looked up): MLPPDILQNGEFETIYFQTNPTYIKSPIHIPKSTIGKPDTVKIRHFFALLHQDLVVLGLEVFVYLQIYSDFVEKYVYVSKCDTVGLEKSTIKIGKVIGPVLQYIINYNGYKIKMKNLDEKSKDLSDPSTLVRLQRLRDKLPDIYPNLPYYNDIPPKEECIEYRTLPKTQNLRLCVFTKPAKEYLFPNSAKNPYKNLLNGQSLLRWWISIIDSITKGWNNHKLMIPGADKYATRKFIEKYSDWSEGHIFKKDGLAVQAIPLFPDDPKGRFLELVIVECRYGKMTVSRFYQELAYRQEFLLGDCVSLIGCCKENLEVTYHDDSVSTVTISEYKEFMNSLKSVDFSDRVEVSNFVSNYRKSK
Glyco luc inh – N-linked glycosylation inhibition. D54 ERlucT glycosylation luciferase reporter, 24 h; percent of 100 nM tunicamycin response. reporter increase, % at 12.5 µM. actives 0.23% (n = 360,000);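 active means mean luciferase reporter signal, scaled so untreated is 0 and the glycosylation-blocking control 100, at or above a set limit in every replicate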;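 further: luciferase carries N-glycosylation sites so blocking glycosylation raises the light; 0% = median of neutral control wells and 100% = median of 100 nM tunicamycin wells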
HIV Env fusion – inhibitors of HIV Env-mediated cell fusion | HeLa-JRFL Env/CEM21 cell fusion, luciferase | inhibition, % at 12.3 µM | actives 1.1% (n = 360,000);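 active means mean replicate inhibition score of at least 50 and every replicate individually at or above 50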;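 further: 0% = plate neutral controls and 100% = maraviroc near 300 nM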
The depositor's hits bear a star; · = not tested or not shown; [ ] = another dose, or the depositor's remark.

SMILES | SR-BI DiI inh | SR-BI uptake up | PglD DTNB | Rtt109 HAT inh | Glyco luc inh | HIV Env fusion
OCCN=C1CCCc2c1[nH]c1ccc(Cl)cc21 | 16 | -16 | · | 16 | -5 | 67*
c1cncc(Nc2c3ccccc3nc3ccccc23)c1 | 12 | -12 | -4 | 8 | 11 | 23
COc1ccc(-c2csc(NC(=S)NC(=O)/C=C/c3ccco3)n2)cc1Br | 24 | -24 | -2 | -3 | 1 | -226
CCCCCCCCN1C(=O)[C@H](CC(=O)NCCCCc2ccccc2)C[C@@]2(C(=O)OCC)CCCC=C12 | · | · | · | · | · | 69*
CO[C@H]1CN(C)C(=O)c2ccc(NS(C)(=O)=O)cc2OC[C@H](C)NC[C@H]1C | · | · | 2 | · | · | ·
COc1ccc(S(=O)(=O)Nc2ccc3c(c2)C(=O)N([C@H](C)CO)C[C@@H](C)[C@@H](CN(C)S(C)(=O)=O)OCCCC[C@@H](C)O3)cc1 | · | · | 2 | · | · | 4[16.7 µM]
O=C(c1cc(-c2ccc(Cl)c(Cl)c2)on1)N1CCOCC1 | -20 | 20 | 3 | -2 | -4 | -52
CCNC(=O)[C@H]1[C@H](CO)[C@H]2Cn3c(ccc(-c4cccc(F)c4)c3=O)[C@H]2N1Cc1cc(F)ccc1F | · | · | -2 | · | · | ·
CC(C)OC(=O)Nc1ccc2c(c1)N(C(=O)CCN1CCOCC1)c1ccccc1CC2 | -63 | 63* | · | 4 | 3 | 31
C=CCOC(=O)C1=C(C)NC(SCC(=O)Nc2nccs2)=C(C#N)C1c1ccc(Cl)cc1 (centres undefined) | 51 | -51 | 1 | 7 | -2 | 103*
C[C@@H]1CN([C@H](C)CO)C(=O)c2cc(C#CC3CCCC3)cnc2O[C@H]1CN(C)C(=O)c1ccncc1 | · | · | 1 | · | · | -5[16.7 µM]
CCOc1ccc(OCC)c(NS(=O)(=O)c2cccc3nsnc23)c1 | -410 | 410* | -2 | 2 | 1 | 14
O=C(Nc1ccc(-c2csc(Nc3ccccc3)n2)cc1)c1cc([N+](=O)[O-])cc(C(F)(F)F)c1 | 96* | -96 | -4 | 5 | -7 | 6
CN1C(=O)c2cc(NC(=O)Cc3cccs3)ccc2OC[C@H]2O[C@H](CC(=O)N[C@H]3CCN(Cc4ccccc4)C3)CC[C@@H]21 | · | · | 3 | · | · | 3[16.7 µM]
Cc1noc(C)c1NC(=O)Nc1ccc2c(c1)CC(=O)N([C@H](C)CO)C[C@H](C)[C@@H](CN(C)Cc1ccccc1)O2 | · | · | 2 | · | · | -14[16.7 µM]
C[C@@H]1CCCCO[C@@H](CN(C)C(=O)Nc2ccccc2)[C@H](C)CN([C@H](C)CO)C(=O)c2cc(NC(=O)CCC(F)(F)F)ccc2O1 | · | · | 0 | · | · | 66*[16.7 µM]
CCN(CC)S(=O)(=O)c1ccc(N2CCCC2)c(NC(=O)Cc2c(F)cccc2Cl)c1 | 14 | -14 | 0 | 23 | 2 | 57*
C=CCC[C@H](Cc1ccc(F)cc1)C(=O)O[C@H](CNC(=O)[C@@H](CC=C)CC(=O)N(CCO)Cc1ccccc1)c1ccccc1 | 18 | -18 | -1 | -4 | -4 | 129*
O=C(NC(=S)NNC(=O)c1ccccc1O)c1ccco1 | 110* | -110 | 0 | -3 | 1 | 2
O=C(Nc1cccc(S(=O)(=O)NCc2ccco2)c1)c1cc(-c2ccc(F)cc2)nc2ccccc12 | 74* | -74 | 5 | 0 | 4 | 18
COc1ccc(OC)c2sc(N(CCCN(C)C)C(=O)CCS(=O)(=O)c3ccccc3)nc12 | -44 | 44 | -1 | 83* | -12 | 27
CC(C)NC(=O)N[C@@H]1CC[C@H](CCNS(=O)(=O)Cc2ccccc2)O[C@@H]1CO | · | · | -1 | · | · | -10[16.7 µM]
Fc1ccc(-c2nc3c4ccccc4ccn3c2Cc2ccsc2)cc1 | · | · | 3 | · | 1 | 57*
CC(NCCCOc1cccc2ccccc12)c1ccccc1 (centres undefined) | -18 | 18 | -4 | 2 | -6 | 75*
O=C(CN1CCc2ccccc21)NCc1ccc2c(c1)OCO2 | -8 | 8 | · | · | -2 | 2
